Assay results: ChEMBL document CHEMBL1141070, “Synthesis and biological activity of flurbiprofen analogues as selective inhibitors of beta-amyloid(1)(-)(42) secretion” (J Med Chem, 2005)

Key:
[1] = molecular target: T1, CYP1A2 (Homo sapiens, UniProt P05177); assay: Interaction with human cytochrome P450 isoform 1A2 expressed in baculovirus-insect cells at 100 uM; assay type: ADME
T1 sequence (P05177 whole entry): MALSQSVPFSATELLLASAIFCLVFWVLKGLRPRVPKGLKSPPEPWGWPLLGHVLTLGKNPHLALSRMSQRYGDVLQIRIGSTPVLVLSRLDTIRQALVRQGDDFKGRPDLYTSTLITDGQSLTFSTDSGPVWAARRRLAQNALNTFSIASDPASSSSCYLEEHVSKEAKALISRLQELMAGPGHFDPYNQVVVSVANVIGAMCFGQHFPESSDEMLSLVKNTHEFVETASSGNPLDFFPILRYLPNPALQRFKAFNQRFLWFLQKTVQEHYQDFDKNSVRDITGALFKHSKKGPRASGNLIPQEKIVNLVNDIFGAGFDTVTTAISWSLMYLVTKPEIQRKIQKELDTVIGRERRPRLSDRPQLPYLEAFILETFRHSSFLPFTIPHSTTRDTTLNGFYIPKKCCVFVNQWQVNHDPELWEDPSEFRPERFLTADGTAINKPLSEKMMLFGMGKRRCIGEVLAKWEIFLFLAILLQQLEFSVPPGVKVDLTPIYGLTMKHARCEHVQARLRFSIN
In short: (§1)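 Microsomes from baculovirus-insect cells expressing human CYP1A2, 2C9, 2C19, 2D6 or 3A4. Compound serially diluted with an NADPH-regenerating mix (16.3 μM NADP+, 0.83 mM glucose-6-phosphate, 0.83 mM MgCl2, 0.4 U/mL G6PDH). Pre-warmed 10 min at 37 °C, then isoform-specific substrate added in 0.35 M potassium phosphate pH 7.4. Fluorometric read-out; IC50 by nonlinear regression.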

[2] = molecular target: CYP2D6 (Homo sapiens, UniProt P10635); assay: (§2) Interaction with human cytochrome P450 isoform 2D6 expressed in baculovirus-insect cells at 100 uM; assay type: ADME; in short: as §1
[3] = molecular target: CYP2C9 (Homo sapiens, UniProt P11712); assay: (§3) Interaction with human cytochrome P450 isoform 2C9 expressed in baculovirus-insect cells at 100 uM; assay type: ADME; in short: as §1
[4] = molecular target: CYP3A4 (Homo sapiens, UniProt P08684); assay: Interaction with human cytochrome P450 isoform 3A4 expressed in baculovirus-insect cells at 100 uM; assay type: ADME; in short: as §1
[5] = molecular target: CYP2C19 (Homo sapiens, UniProt P33261); assay: Interaction with human cytochrome P450 isoform 2C19 expressed in baculovirus-insect cells at 100 uM; assay type: ADME; in short: as §1
[6] = molecular target: T2, Amyloid-beta precursor protein (Homo sapiens, UniProt P05067); settings: at 100 µM
Target sequence in this assay (P05067 whole entry): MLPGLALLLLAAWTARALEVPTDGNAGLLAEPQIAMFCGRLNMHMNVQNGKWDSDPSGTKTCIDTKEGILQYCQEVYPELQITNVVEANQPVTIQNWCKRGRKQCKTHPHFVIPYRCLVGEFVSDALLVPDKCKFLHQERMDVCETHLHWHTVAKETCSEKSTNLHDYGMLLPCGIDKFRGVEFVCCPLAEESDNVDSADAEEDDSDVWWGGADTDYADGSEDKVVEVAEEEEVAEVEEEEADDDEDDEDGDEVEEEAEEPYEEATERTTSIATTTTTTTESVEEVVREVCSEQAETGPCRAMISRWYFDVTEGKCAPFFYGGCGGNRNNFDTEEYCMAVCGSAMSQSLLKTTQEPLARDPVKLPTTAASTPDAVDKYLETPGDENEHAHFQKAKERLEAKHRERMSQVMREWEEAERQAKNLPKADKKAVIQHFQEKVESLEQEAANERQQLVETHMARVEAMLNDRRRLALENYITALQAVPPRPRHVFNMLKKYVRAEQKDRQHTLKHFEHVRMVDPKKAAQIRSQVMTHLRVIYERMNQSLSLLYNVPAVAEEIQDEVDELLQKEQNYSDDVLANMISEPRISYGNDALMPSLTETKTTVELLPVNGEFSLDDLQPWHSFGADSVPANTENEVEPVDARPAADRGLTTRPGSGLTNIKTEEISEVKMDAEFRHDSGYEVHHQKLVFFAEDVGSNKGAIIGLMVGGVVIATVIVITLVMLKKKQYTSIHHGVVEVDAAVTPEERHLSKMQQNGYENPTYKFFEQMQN

[7] = Concentration ratio in cerebrospinal fluid and plasma; settings: rat
[8] = In vivo steady state metabolic clearance of the compound; settings: rat
[9] = Concentration ratio in cerebrospinal fluid and plasma; below lower limit of quantitation; settings: rat
[10] = molecular target: T2, Amyloid-beta precursor protein; assay: Inhibitory concentration against beta-amyloid-42 (Abeta42) secretion was evaluated in human neuroglioma cells (H4-APP695NL); assay type: functional, cell-based
In short: (§4)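 H4-APP695NL human neuroglioma cells (APP695 Swedish K595N/M596L) seeded at 2 × 10^5/well and grown 24 h to confluence. Increasing compound concentrations added overnight; DMSO 1% as vehicle. Supernatant Aβ42 or Aβ40 measured by electrochemiluminescence immunoassay: biotinylated 4G8 plus C-terminus-specific rabbit antibodies, captured on streptavidin beads.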
Target sequence in this assay (P05067 18-770 limits assumed): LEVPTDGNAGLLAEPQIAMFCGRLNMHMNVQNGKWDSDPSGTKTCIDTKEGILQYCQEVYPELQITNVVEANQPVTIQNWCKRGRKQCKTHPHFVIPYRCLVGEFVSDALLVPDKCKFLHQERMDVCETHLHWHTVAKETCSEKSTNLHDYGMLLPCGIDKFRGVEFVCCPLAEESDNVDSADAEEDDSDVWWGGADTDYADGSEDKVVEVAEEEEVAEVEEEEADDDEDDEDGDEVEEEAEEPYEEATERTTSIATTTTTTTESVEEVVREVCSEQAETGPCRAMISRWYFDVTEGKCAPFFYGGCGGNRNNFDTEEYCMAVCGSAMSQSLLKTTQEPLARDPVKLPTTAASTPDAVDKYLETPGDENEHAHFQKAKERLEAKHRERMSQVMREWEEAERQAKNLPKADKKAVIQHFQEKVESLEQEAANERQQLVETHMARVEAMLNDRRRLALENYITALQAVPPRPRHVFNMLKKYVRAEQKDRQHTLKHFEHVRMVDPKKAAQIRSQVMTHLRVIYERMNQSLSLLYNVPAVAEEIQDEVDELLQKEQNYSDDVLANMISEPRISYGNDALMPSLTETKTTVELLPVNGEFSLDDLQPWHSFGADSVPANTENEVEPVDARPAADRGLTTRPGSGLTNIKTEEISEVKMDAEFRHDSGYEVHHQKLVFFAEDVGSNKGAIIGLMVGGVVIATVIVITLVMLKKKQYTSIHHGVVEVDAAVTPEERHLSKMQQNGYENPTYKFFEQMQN

[11] = Intestinal drug absorption was estimated in vitro using human colon adenocarcinoma (Caco-2) cell monolayers; assay type: ADME
In short: (§5)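 Caco-2 monolayers on polycarbonate Transwell inserts, 2 h at 37 °C. Apical and basolateral solutions analysed by LC-MS/MS (SRM). Papp = Cb·Vb/(C0·A·t).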

[12] = molecular target: T3, Prostaglandin G/H synthase 1 (Rattus norvegicus) (UniProt Q63921); assay: Percent inhibition against cyclooxygenase-1 at 100 uM in rat blood
T3 sequence (whole entry): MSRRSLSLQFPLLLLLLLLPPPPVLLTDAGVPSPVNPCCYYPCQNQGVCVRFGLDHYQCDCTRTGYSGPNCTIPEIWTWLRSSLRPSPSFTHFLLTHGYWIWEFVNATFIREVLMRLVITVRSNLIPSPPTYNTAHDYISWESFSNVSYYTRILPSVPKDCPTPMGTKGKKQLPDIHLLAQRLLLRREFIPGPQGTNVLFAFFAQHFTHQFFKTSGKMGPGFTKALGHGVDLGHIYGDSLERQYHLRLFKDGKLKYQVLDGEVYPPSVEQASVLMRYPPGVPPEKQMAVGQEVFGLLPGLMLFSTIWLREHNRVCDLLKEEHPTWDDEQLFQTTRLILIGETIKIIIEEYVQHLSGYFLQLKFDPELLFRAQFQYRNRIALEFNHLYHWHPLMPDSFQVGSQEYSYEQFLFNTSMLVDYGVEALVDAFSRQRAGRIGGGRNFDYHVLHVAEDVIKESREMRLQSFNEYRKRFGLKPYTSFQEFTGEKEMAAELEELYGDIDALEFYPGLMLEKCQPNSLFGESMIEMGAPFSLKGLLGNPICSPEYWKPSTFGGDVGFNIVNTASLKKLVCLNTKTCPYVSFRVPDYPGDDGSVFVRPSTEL
In short: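 Fresh rat whole blood preincubated 1 h at 37 °C with compound (100 μM) or DMSO (0.3% final). Stimulated 30 min with A23187 calcium ionophore; plasma thromboxane B2 measured by radioimmunoassay.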

[13] = molecular target: T4, Cytochrome P450 2C9 (Homo sapiens, UniProt P11712); assay: as §3; assay type: ADME; in short: as §1
[14] = molecular target: Cytochrome P450 3A4 (Homo sapiens, UniProt P08684); assay: Interaction with human cytochrome P450 isoform 3A4 expressed in baculovirus-insect cells; assay type: ADME
In short: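 Supersome microsomes from baculovirus-insect cells expressing human CYP1A2, 2C9, 2C19, 2D6 or 3A4 were used with isoform-specific fluorogenic substrates. Compounds were serially diluted with an NADP⁺/glucose-6-phosphate regenerating system in 0.35 M potassium phosphate, pH 7.4. Plates were prewarmed 10 min at 37 °C, reactions stopped with acetonitrile/Tris, and fluorescence read. IC50 was obtained by nonlinear regression.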

[15] = molecular target: T5, Cytochrome P450 2C19 (Homo sapiens, UniProt P33261); assay: Interaction with human cytochrome P450 isoform 2C19 expressed in baculovirus-insect cells; assay type: ADME; in short: as §1
[16] = molecular target: T2, Amyloid-beta precursor protein; assay: Concentration required to inhibit A beta 40 peptide; in short: as §4
Target sequence in this assay (P05067 whole entry): as the sequence (P05067 whole entry) above

[17] = Intestinal drug absorption was estimated in vitro using human colon adenocarcinoma (Caco-2) cell monolayers; Range is 10-50 nm/s; assay type: ADME; in short: as §5
[18] = molecular target: Cytochrome P450 2D6 (Homo sapiens, UniProt P10635); assay: as §2; assay type: ADME; in short: as §1
[19] = molecular target: T4, Cytochrome P450 2C9; assay: Interaction with human cytochrome P450 isoform 2C9 expressed in baculovirus-insect cells; assay type: ADME; in short: as §1
[20] = molecular target: T2, Amyloid-beta precursor protein; assay: Concentration required to inhibit A beta 40 peptide 100 um
Target sequence in this assay (P05067 whole entry): as above

[21] = molecular target: T4, Cytochrome P450 2C9; assay: Interaction with human cytochrome P450 isoform 2C9 expressed in baculovirus-insect cells; Activation was observed due to interference in assay; assay type: ADME; in short: as §1
[22] = molecular target: T2, Amyloid-beta precursor protein; assay: Concentration required to inhibit A beta 40 peptide at 100 uM; in short: as §4
Target sequence in this assay (P05067 whole entry): as above

[23] = Area under curve after administration to rats at a dose of 7.6 mg/kg orally; assay type: ADME, organism-based; design: dose 7.6 mg/kg, route oral; settings: rat, in vivo, po
[24] = Area under curve after administration to rats at adose of 1.5 mg/kg intravenously; assay type: ADME, organism-based; design: dose 1.5 mg/kg, route intravenous; settings: rat, in vivo, iv
[25] = Maximum time corresponding to maximum concentration after administration to rats at a dose of 7.6 mg/kg orally; assay type: ADME, organism-based; design: dose 7.6 mg/kg, route oral; settings: rat, in vivo, po
[26] = Maximum time corresponding to maximum concentration after administration to rats at a dose of 1.5 mg/kg intravenously; assay type: ADME, organism-based; design: dose 1.5 mg/kg, route intravenous; settings: rat, in vivo, iv
[27] = Absolute oral bioavailability after administration to rats at a dose of 7.6 mg/kg orally; assay type: ADME, organism-based; settings: rat, in vivo
[28] = Maximal concentration in rats after 1.5 mg/kg intravenous dose; assay type: ADME, organism-based; design: dose 1.5 mg/kg, route intravenous; settings: rat, in vivo
[29] = molecular target: T6, Prostaglandin G/H synthase 1 (Rattus norvegicus, UniProt Q63921); assay: Concentration required to inhibit cyclooxygenase-1 in rat blood
T6 sequence (Q63921 whole entry): T3 sequence (whole entry)
In short: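 Fresh rat whole blood was preincubated 1 h at 37 °C with compound (100 μM or a concentration series; DMSO 0.3% final). It was then stimulated 30 min with the Ca²⁺ ionophore A23187. Thromboxane B2 in the plasma was measured by radioimmunoassay.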

[30] = Total body clearance after administration to rats at a dose of 1.5 mg/kg intravenously; assay type: ADME, organism-based; design: dose 1.5 mg/kg, route intravenous; settings: rat, in vivo, iv
[31] = Elimination phase half-life after administration to rats at a dose of 7.6 mg/kg orally; assay type: ADME, organism-based; design: dose 7.6 mg/kg, route oral; settings: rat, in vivo, po
[32] = Elimination phase half-life after administration to rats at a dose of 1.5 mg/kg intravenously; assay type: ADME, organism-based; design: dose 1.5 mg/kg, route intravenous; settings: rat, in vivo, iv
[33] = molecular target: T5, Cytochrome P450 2C19; assay: Compound was tested for interaction with baculovirus-insect cells expressing human cytochrome P450; No interactions at 100 uM; assay type: ADME
[34] = Maximal concentration in rats after 7.6 mg/kg oral dose; assay type: ADME, organism-based; design: dose 7.6 mg/kg, route oral; settings: rat, in vivo
[35] = molecular target: T5, Cytochrome P450 2C19; assay: Compound dissolved in DMSO was tested for interaction with baculovirus-insect cells expressing human cytochrome P450 at 100 uM; assay type: ADME; in short: as §1
[36] = tested on: Caco-2; assay: Permeability in the Caco-2 cell; high absorption; assay type: ADME, cell-based; settings: human; in short: as §5

T4 sequence (P11712 whole entry, canonical isoform): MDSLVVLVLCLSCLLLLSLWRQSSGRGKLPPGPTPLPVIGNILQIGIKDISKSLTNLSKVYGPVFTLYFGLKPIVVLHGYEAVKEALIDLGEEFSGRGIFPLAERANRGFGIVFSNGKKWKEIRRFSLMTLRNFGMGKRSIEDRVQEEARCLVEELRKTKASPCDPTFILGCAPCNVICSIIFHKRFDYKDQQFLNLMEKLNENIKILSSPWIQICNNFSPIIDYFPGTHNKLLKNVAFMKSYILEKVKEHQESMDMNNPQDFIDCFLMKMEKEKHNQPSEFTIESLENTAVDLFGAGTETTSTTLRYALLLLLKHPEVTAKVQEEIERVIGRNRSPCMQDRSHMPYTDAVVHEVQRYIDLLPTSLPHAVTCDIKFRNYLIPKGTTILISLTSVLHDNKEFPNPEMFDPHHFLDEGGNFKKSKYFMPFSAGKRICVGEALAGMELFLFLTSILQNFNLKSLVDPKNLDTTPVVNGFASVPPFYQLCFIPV
T5 sequence (P33261 whole entry, canonical isoform): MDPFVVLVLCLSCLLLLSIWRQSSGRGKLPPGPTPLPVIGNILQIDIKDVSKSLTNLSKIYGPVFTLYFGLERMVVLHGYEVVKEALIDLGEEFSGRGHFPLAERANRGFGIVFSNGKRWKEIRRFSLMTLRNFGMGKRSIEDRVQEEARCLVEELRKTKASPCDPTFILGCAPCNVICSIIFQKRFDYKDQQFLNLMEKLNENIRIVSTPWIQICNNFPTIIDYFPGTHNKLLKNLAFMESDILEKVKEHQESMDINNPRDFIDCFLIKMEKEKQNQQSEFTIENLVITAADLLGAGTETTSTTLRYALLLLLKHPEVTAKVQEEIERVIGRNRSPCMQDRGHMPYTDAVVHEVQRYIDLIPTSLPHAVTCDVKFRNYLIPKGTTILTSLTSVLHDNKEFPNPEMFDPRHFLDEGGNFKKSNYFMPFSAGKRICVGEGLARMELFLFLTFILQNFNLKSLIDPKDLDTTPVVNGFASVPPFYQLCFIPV
Sequence of CYP2D6 (P10635 whole entry, canonical isoform): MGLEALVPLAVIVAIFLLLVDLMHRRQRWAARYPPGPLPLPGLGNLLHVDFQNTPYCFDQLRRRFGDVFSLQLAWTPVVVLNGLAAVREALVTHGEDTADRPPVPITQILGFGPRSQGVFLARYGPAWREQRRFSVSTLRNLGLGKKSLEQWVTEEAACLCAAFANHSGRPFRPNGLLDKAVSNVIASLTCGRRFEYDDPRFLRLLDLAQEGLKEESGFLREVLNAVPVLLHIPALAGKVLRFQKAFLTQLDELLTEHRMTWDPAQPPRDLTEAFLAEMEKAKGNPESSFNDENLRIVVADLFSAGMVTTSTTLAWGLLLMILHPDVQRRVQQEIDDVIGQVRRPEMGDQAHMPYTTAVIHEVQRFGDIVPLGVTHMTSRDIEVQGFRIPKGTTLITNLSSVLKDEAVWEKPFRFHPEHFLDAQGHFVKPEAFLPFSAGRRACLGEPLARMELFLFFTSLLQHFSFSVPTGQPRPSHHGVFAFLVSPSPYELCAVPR
Sequence of Cytochrome P450 3A4 (P08684 whole entry, canonical isoform): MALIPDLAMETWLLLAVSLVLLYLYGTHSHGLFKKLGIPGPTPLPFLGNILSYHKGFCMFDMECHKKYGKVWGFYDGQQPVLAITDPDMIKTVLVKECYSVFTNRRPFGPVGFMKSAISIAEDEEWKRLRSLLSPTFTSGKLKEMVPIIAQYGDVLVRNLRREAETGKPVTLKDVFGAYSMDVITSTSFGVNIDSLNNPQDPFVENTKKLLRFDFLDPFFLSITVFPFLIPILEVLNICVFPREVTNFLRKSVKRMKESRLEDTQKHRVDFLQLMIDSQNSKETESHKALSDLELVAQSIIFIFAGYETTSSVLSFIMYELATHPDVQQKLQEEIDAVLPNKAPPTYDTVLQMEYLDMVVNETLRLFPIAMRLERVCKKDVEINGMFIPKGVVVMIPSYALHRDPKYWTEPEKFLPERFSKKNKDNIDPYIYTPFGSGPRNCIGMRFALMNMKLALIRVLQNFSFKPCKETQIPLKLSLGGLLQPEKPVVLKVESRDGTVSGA
Sequence of CYP2C19 (P33261 whole entry, canonical isoform): as the sequence (P33261 whole entry, canonical isoform) above
Sequence of CYP2C9 (P11712 whole entry, canonical isoform): as the sequence (P11712 whole entry, canonical isoform) above
Sequence of Cytochrome P450 2D6 (P10635 whole entry, canonical isoform): as the sequence (P10635 whole entry, canonical isoform) above
Sequence of CYP3A4 (P08684 whole entry, canonical isoform): as the sequence (P08684 whole entry, canonical isoform) above

CC(C(=O)NS(C)(=O)=O)c1ccc(-c2ccc(C(F)(F)F)cc2)c(F)c1 (centres undefined)
inhibition at 100 µM [1]: > 50%
inhibition at 100 µM [2]: > 50%
inhibition at 100 µM [3]: > 50%
inhibition at 100 µM [4]: > 50%
inhibition at 100 µM [5]: > 50%
inhibition [6]: 34%
Ratio [7]: 1.7%
Clearance [8]: 3.1 mL/h

O=C(O)C1(c2ccc(-c3ccc(C4CCOCC4)cc3)c(F)c2)CC1
inhibition [6]: 52%
Clearance [8]: 39 mL/h
Ratio [9]: Below LLOQ

CC(C(=O)O)c1ccc(-c2csc3ccccc23)c(F)c1 (centres undefined)
IC50 [10]: 83 µM
Papp [11]: > 50 nm/s
inhibition [12]: 68%
Activation [13]: > 50%
inhibition [6]: 96%

O=C(O)C1(c2ccc(-c3ccc(-c4ccc(O)cc4)c(F)c3)c(F)c2)CC1
IC50 [14]: 58 µM
IC50 [15]: 74 µM
IC50 [10]: 33.6 µM
Papp [11]: > 50 nm/s
IC50 [16]: 111 µM
inhibition [12]: < 1%
inhibition [6]: 80%
Clearance [8]: 109 mL/h
Ratio [9]: Below LLOQ

CC(C(=O)O)c1ccc(-c2ccc(C3CCCCC3)cc2)c(F)c1 (centres undefined)
IC50 [10]: 21 µM
Papp [17]: 50 nm/s
IC50 [16]: 46 µM
inhibition [12]: 18%
inhibition at 100 µM [1]: > 50%
inhibition at 100 µM [2]: > 50%
Inhibition [18]: > 50%
inhibition at 100 µM [5]: > 50%
inhibition [6]: 79%
Ratio [7]: 1.5%
Clearance [8]: 174 mL/h

CC(C)(C(=O)O)c1ccc(-c2ccc(C3CCCCC3)cc2)c(F)c1
IC50 [19]: 28 µM
IC50 [14]: 59 µM
inhibition [20]: 47%
inhibition [12]: 12%
inhibition [6]: 77%

CC(C(=O)O)c1ccc(-c2cc(Cl)cc(Cl)c2)c(F)c1 (centres undefined)
IC50 [10]: 77 µM
Papp [11]: > 50 nm/s
IC50 [16]: 94 µM
inhibition [12]: 65%
Activation [21]: > 50%
inhibition [6]: 75%

COC(=O)C(C)c1ccc(-c2cc(Cl)cc(Cl)c2)c(F)c1 (centres undefined)
inhibition [22]: 45%

CC(C(=O)O)c1ccc(-c2ccccc2)c(F)c1 (centres undefined) [FLURBIPROFEN]
AUC [23]: 311 µg/h/mL
AUC [24]: 78 µg/h/mL
IC50 [10]: 305 µM
Tmax [25]: 0.5 h
Tmax [26]: 0.3 h
bioavailability [27]: 78.3%
Cmax [28]: 9.1 µg/mL
Papp [11]: > 50 nm/s
IC50 [29]: 0.17 µM
Clearance [30]: 0.0191 L/h/kg
half-life [31]: 4.9 h
half-life [32]: 5.1 h
Inhibition [33]: No interactions
Cmax [34]: 49.1 µg/mL
inhibition [6]: 30%
Clearance [8]: 13.9 mL/h

CC(C(=O)O)c1ccc(-c2ccc(C(F)(F)F)cc2)c(F)c1 (centres undefined)
IC50 [10]: 129 µM
inhibition [12]: 40%
Inhibition [35]: No interactions
Absoption [36]: High
inhibition [6]: 60%
